From publication PMC5330449 (ACS sustainable chemistry & engineering, 2015)
Converted amounts (≈) assume the structure as drawn. Read-outs that look alike come from different tables or passages of the source. Marks after values point to notes of the source that are not given here. Blank lines part the entries; values can stand above or below the compound they belong to.

Legend:
[1] = system: Raw 264.7 macrophages stimulated with LPS; assay: Inhibition of LPS-induced NO production in macrophages; format: cell-based, mouse; conditions: 100 μM and 50 μM, pre-treated 1 hour, LPS 1 μg.mL^-1
[2] = Water solubility from saturated aqueous solution, UV quantification; format: physicochemical; conditions: 25 °C, pure water; for solubility at 72 h: water, thermodynamic from solid
[3] = DPPH radical scavenging assay; conditions: for DPPH radical scavenging (antioxidant) activity, in words: 30, 90 and 120 minutes of exposure to DPPH; for DPPH scavenging IC50: tested up to 1 mg.mL^-1, IC50 impossible to determine
In short: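 DPPH (250 µL of 0.91 mmol/L in methanol) was combined with 20–80 µL of a test compound stock and made up to 4 mL with methanol. Samples stood in the dark at room temperature for 30, 90 and 120 min before absorbance was read at 517 nm. Controls were DPPH without compound and ascorbic acid as positive control. Activity = (A0−A1)/A0×100, and IC50 came from scavenging-versus-concentration fits, in triplicate.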

Raw 264.7 cells = assay: Cytotoxicity, resazurin metabolic conversion, Raw 264.7; format: cell-based, mouse; conditions: for EC50: read-out: EC50, 50% decrease in cell viability
In short: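 Mouse Raw 264.7 macrophages were kept in IMDM with 10% non-inactivated FBS and penicillin/streptomycin at 37 °C, 5% CO2. After 24 h attachment, cells received test compound at 1–5000 µM in full medium for 24 h. Resazurin (10% v/v) was added for the last 1 h, and resorufin absorbance was read at 570/600 nm relative to untreated cells. EC50 was fitted by non-linear least squares to a logistic model, from three independent experiments in triplicate.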

HaCaT cells = assay: Cytotoxicity, resazurin metabolic conversion, HaCaT; format: cell-based, human
In short: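 HaCaT keratinocytes were grown in high-glucose DMEM with 4 mM glutamine, 10% heat-inactivated FBS and penicillin/streptomycin at 37 °C under 5% CO2. After 24 h attachment in 96-well plates, cells were exposed for 24 h to test compound (1–5000 µM) in full medium. Resazurin (10% v/v) was present for the final 2 h. Absorbance was read at 570/600 nm and normalised to untreated cells. EC50 came from a logistic least-squares fit of three independent experiments run in triplicate.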

[4] = Thermogravimetric analysis; format: physicochemical; conditions: TGA onset, nitrogen atmosphere, 10 °C.min^-1
Vibrio fischeri = assay: Standard Microtox liquid-phase assay; format: cell-based, Vibrio fischeri (strain NRRL B-11177); conditions: for EC50, luminescence inhibition: 30 min of exposure, 15 °C, Passino's classification; for Ecotoxicity rank among the cholinium-based salts: EC50 in mmol.L^-1, Figure 2
In short: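 Vibrio fischeri NRRL B-11177 was tested by the standard 81.9% liquid-phase protocol at 15 °C. Aqueous dilutions (0–81.9 wt% of stock) were used, with stock concentration corrected for water content by Karl Fischer titration. Luminescence was read after 5, 15 and 30 min and compared with a blank. EC50 and 95% confidence intervals were fitted to a logistic equation by non-linear least squares.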

[5] = cited from earlier work
[6] = 25 °C; ref Queimada et al. 39; cited from earlier work
[7] = Raw 264.7, 24 hours of exposure
[8] = read-out: EC50, 50% decrease in cell viability, 24 hours of exposure
[9] = Homo sapiens, 24 h, read-out: EC50, 50% decrease in cell viability

SMILES: C[N+](C)(C)CCO.C[N+](C)(C)CCO.O=c1oc2c(O)c([O-])cc3c(=O)oc4c(O)c([O-])cc1c4c23 [[Chol]2[Ell], di((2-hydroxyethyl)trimethylammonium) 3,8-dihydroxy-5,10-dioxo-5,10-dihydrochromeno[5,4,3-cde]chromene-2,7-bis(olate)]
Effect on LPS-induced NO production [1]: significantly inhibit the LPS-induced NO increase
Water solubility ± std [2]: 622.97 ± 36.98 mM
DPPH radical scavenging (antioxidant) activity, in words [3]: highest antioxidant activity
Cell viability at maximum concentration achieved (Raw 264.7 cells; 125 µM, Raw 264.7): not observed a decrease in the cell viability
Cell viability at maximum concentration achieved (HaCaT cells; 125 µM): not observed a decrease in the cell viability
Temperature of decomposition (Td) [4]: 265 ºC
Temperature of decomposition (Td) ([4]; listed as [Chol]2 [Ell]): 265.0 ºC

SMILES: C[N+](C)(C)CCO.O=C([O-])/C=C/c1ccc(O)c(O)c1 [[Chol][Caf], (2-hydroxyethyl) trimethylammonium (E)-3-(3,4-dihydroxyphenyl)acrylate]
Effect on LPS-induced NO production [1]: significantly inhibit the LPS-induced NO increase

SMILES: O=C(O)/C=C/c1ccc(O)c(O)c1 [[Chol][Caf], (2-hydroxyethyl) trimethylammonium (E)-3-(3,4-dihydroxyphenyl)acrylate]
EC50 (Raw 264.7 cells; [7]): 2340 µM
EC50 (HaCaT cells; [8]): 1790 µM

SMILES: C[N+](C)(C)CCO.O=C([O-])c1cc(O)c(O)c(O)c1 [[Chol][Gal], (2-hydroxyethyl) trimethylammonium 3,4,5-trihydroxybenzoate]
EC50, luminescence inhibition (Vibrio fischeri): > 1000 µg/mL
Ecotoxicity rank among the cholinium-based salts (Vibrio fischeri): less toxic
Effect on LPS-induced NO production [1]: neither [Chol][Gal] nor gallic acid decrease the LPS-induced NO production
Water solubility ± std [2]: 2402.27 ± 6.09 mM
Temperature of decomposition (Td) [4]: 185.3 ºC

SMILES: O=C(O)c1cc(O)c(O)c(O)c1 [[Chol][Gal], (2-hydroxyethyl) trimethylammonium 3,4,5-trihydroxybenzoate]
EC50 (Raw 264.7 cells; [7]): 836 µM
EC50 (HaCaT cells; [8]): 304 µM

SMILES: C[N+](C)(C)CCO.O=C([O-])c1ccccc1O [[Chol][Sal], (2-hydroxyethyl) trimethylammonium 2-hydroxybenzoate, reference compound]
Ecotoxicity rank among the cholinium-based salts (Vibrio fischeri): most toxic
Water solubility ± std [2]: Completely miscible
DPPH scavenging IC50 [3]: > 1000 µg/mL
Temperature of decomposition (Td) [4]: 226.0 ºC

SMILES: COc1cc(C(=O)[O-])cc(OC)c1O.C[N+](C)(C)CCO [[Chol][Syr], (2-hydroxyethyl) trimethylammonium 4-hydroxy-3,5-dimethoxybenzoate]
Water solubility ± std [2]: 2793.71 ± 17.98 mM
Temperature of decomposition (Td) [4]: 178.9 ºC

SMILES: COc1cc(C(=O)[O-])ccc1O.C[N+](C)(C)CCO [[Chol][Van], (2-hydroxyethyl) trimethylammonium 4-hydroxy-3-methoxybenzoate]
EC50, luminescence inhibition (Vibrio fischeri): > 1000 µg/mL
DPPH radical scavenging (antioxidant) activity, in words [3]: significantly higher DPPH radical scavenging activity than vanillic acid
Temperature of decomposition (Td) [4]: 186.8 ºC

solubility at 72 h [2]: 3.84 ± 0.04 mM (≈ 692 µg/mL)
SMILES: O=C(O)/C=C/c1ccc(O)c(O)c1 [caffeic acid, reference compound]
EC50 (Raw 264.7 cells; Mus musculus, RAW264.7, 24 h): 2000 µM
EC50 (HaCaT cells; [9]): 1800 µM

SMILES: C[N+](C)(C)CCO.[Cl-] [cholinium chloride, Cholinium chloride]
Decomposition temperature [5]: circa 305 ºC

Temperature of decomposition (Td) [4]: 472.6 ºC
SMILES: O=c1oc2c(O)c(O)cc3c(=O)oc4c(O)c(O)cc1c4c23 [ellagic acid, reference compound]
Water solubility ± std [6]: 1.26E-02 ± 3.31E-04 ^b mmol.L^-1

solubility at 72 h [2]: 71.3 ± 2.7 mM (≈ 12100 µg/mL)
Temperature of decomposition (Td) [4]: 262.5 ºC
SMILES: O=C(O)c1cc(O)c(O)c(O)c1 [gallic acid, 3,4,5-trihydroxybenzoic acid, reference compound]
Effect on LPS-induced NO production [1]: neither [Chol][Gal] nor gallic acid decrease the LPS-induced NO production
EC50 (Raw 264.7 cells; Mus musculus, RAW264.7, 24 h): 591 µM
EC50 (HaCaT cells; [9]): 267 µM

DPPH scavenging IC50 [3]: > 1000 µg/mL
Temperature of decomposition (Td) [4]: 183.9 ºC
SMILES: O=C(O)c1ccccc1O [salicylic acid, reference compound]

SMILES: COc1cc(C(=O)O)ccc1O [vanillic acid, reference compound]
Temperature of decomposition (Td) [4]: 233.7 ºC
